In the library only some 2.3% were active in any assay of this set; here they are far more common.
TRPC4 act: activators of mouse TRPC4 channel | Q9QUQ5 | HEK293 TRPC4beta/mu-opioid, Fluo4 calcium fluorescence; hits give high values | B-score at 10 µM | actives 0.49% (n = 310,000) | AID 2237;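 active means B-score above 5 SD of library B-scores, and initial fluorescence ratio not above library mean plus 5 SD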;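 further: positive B-score marks a calcium rise read as TRPC4 activation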
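System: HEK293 cells stably co-expressing mouse TRPC4beta and mu-opioid receptor; Schedule: Fluo4 dye loading 45 min at room temperature, 110 s recording; Detection: Fluo4 fluorescence, kinetic; Evaluation: B-scored integrated calcium fluorescence ratio; Controls: buffer (low) and maximal DAMGO (high).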
TRPC4 block: TRPC4 (mouse) channel inhibition; Q9QUQ5; actives 0.39% (n = 300,000); HEK293 TRPC4beta/mu-opioid, DAMGO-evoked Fluo4 calcium flux; hits give low values; B-score at 10 µM;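 active means B-score over 3 SD under the library average, no early fluorescence shift, positive overall ratio signal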
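Assay system: HEK293 cells with stable TRPC4beta plus mu-opioid receptor expression; Probe or stimulus: DAMGO in two steps, submaximal then maximal; Dosing: single-point compound dosing; Measured by: Fluo4 calcium-dye fluorescence, kinetic read; Read-out basis: B score from integrated Fluo4 fluorescence ratio.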
TRPC4 potent: TRPC4 (mouse) allosteric potentiation | B-score at 10 µM | Q9QUQ5 | actives 0.42% (n = 310,000) | HEK293 TRPC4beta/mu-opioid, DAMGO EC20, Fluo-4 Ca2+ flux; hits give high values;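 active means B-score of calcium response area above 5 SD of library B-scores, with initial fluorescence ratio within 5 SD of library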;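 further: B-score of integrated fluorescence ratio over time as area under calcium response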
TRPC6 activator: activates the mouse TRPC6 cation channel; actives 0.13% (n = 310,000); Q61143; B-score at 10 µM; HEK293-TRPC6 membrane potential dye fluorescence; hits give high values; AID 2550;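 active means B-score of the integrated fluorescence ratio above library mean plus 3 SD, and starting fluorescence ratio within library mean plus 5 SD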;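 further: higher score means more depolarization so channel activation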
TRPC6 inh: inhibitors of mouse TRPC6 channel. Q61143. B-score at 10 µM. actives 1.1% (n = 310,000). HEK293-TRPC6, membrane potential dye, ACh-evoked depolarization; hits give low values. AID 2553;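 active means B-score under library mean minus 3 SD, initial fluorescence not abnormally high, positive integrated signal ratio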;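 further: B-score derived from integrated fluorescence ratio over the kinetic read; more negative B-score means stronger inhibition of depolarization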
TRPC4 spec 2: second check of whether TRPC6 inhibitors also affect mouse TRPC4. shares compounds with TRPC6 inh. inhibition, % at 10 µM. actives 42% (n = 920). HEK293 TRPC4/MOR, membrane potential dye fluorescence; channel activated by saturating DAMGO dose;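 active means compounds whose fluorescence signal differed from control wells by over 3 SD, either direction, in both duplicate plates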
TRPC4 spec: tests whether TRPC6 inhibitors also affect mouse TRPC4; shares compounds with TRPC6 inh; HEK293 TRPC4/mu-opioid, membrane potential fluorescence; activity change, negative = inhibition, % at 10 µM; actives 61% (n = 920); AID 2777;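 active means rise or fall in signal beyond 3 SD of buffer-only wells in both replicate plates, either sign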;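 further: integrated kinetic ratio of fluorescence range over baseline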
HEK293 MPD ctr 2-1: parental HEK293 nonspecific activity of TRPC6 inhibitors, second screen | parental HEK293 membrane potential dye fluorescence; maximal acetylcholine challenge after compound addition | actives 31% (n = 920) | shares compounds with TRPC6 inh | AID 2779 | signal change vs control, % at 10 µM;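 active means membrane potential signal moving either way by over 3 SD of the maximum-effect control, in both duplicate plates, meaning non-specific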
HEK293 MPD ctr-1: parental HEK293 nonspecific activity of TRPC6 inhibitors. shares compounds with TRPC6 inh. parental HEK293 membrane potential dye fluorescence. membrane potential signal change, % at 10 µM. actives 60% (n = 920). AID 2780;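 active means membrane potential signal shifting up or down by more than 3 SD of buffer-only wells, on both duplicate plates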
HEK293 MPD ctr-2: counter-screen for TRPC6 modulators: effect in parental HEK293 cells. actives 51% (n = 2,400). membrane potential dye fluorescence. shares compounds with TRPC6 inh. membrane potential signal change, % at 10 µM;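 active means membrane potential signal moves up or down beyond 5 SD from buffer-only wells, on both duplicate plates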
HEK293 MPD ctr 2-2: second check of TRPC6 modulator effects in parental HEK293 cells. shares compounds with TRPC6 inh. actives 14% (n = 2,400). inhibition, % at 10 µM. membrane potential dye fluorescence; after compound, maximal acetylcholine stimulation;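 active means membrane potential signal drops by more than 5 SD from the mean control signal, in both duplicate plates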;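 further: plate controls were acetylcholine ECmax control wells for no effect and buffer only wells for full effect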
TRPC4 ctr mod: tests whether TRPC6 modulators also affect mouse TRPC4; HEK293 TRPC4/mu-opioid, membrane potential fluorescence; percent change from control (negative = decrease, positive = increase), % at 10 µM; shares compounds with TRPC6 inh; actives 69% (n = 2,400); AID 488927;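 active means membrane potential signal moved up or down beyond 5 SD of buffer control wells, in both duplicate plates, actives on both sides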;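 further: plate controls were assay buffer wells for no effect and DAMGO maximal-effect wells for full effect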
TRPC4 ctr inh 2: second selectivity test of TRPC6 modulators against mouse TRPC4 | shares compounds with TRPC6 inh | HEK293 TRPC4/mu-opioid, membrane potential dye fluorescence; stimulated with maximal-effect DAMGO | inhibition, % at 10 µM | actives 55% (n = 2,400) | AID 488928;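 active means drop in membrane potential signal beyond 5 SD of the control wells in both duplicate plates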;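 further: TRPC4 counter screen for TRPC6 hits run under conditions tuned for TRPC6 not TRPC4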
TRPC6 inh conf: mouse TRPC6 inhibitor confirmation. shares compounds with TRPC6 inh. HEK293-TRPC6, membrane potential dye, ACh-evoked depolarization. inhibition, % at 10 µM. actives 43% (n = 3,300);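 active means fluorescence ratio falls more than 5 SD below the full-stimulation control mean, in both duplicate runs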;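 further: integrated fluorescence ratio of peak minus minimum over baseline after agonist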
TRPC6 act conf: mouse TRPC6 activator confirmation | shares compounds with TRPC6 inh | HEK293-TRPC6 membrane potential dye fluorescence, FDSS | activation, % at 10 µM | actives 11% (n = 2,800) | AID 488961;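 active means ratio signal rise beyond 5 SD above unstimulated control wells' mean, seen in both duplicate runs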;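 further: plate controls were buffer EC0 wells for no effect and acetylcholine ECmax response for full effect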
The depositor's hits bear a star; i = inactive; . = not tested or not shown.

SMILES	TRPC4 act	TRPC4 block	TRPC4 potent	TRPC6 activator	TRPC6 inh	HEK293 MPD ctr-2	HEK293 MPD ctr 2-2	TRPC4 ctr mod	TRPC4 ctr inh 2	TRPC6 inh conf	TRPC6 act conf	others
CN1CCc2c(sc3c2C(=O)NC(c2cccs2)N3)C1 (stereo not given)	i	i	i	i	i	.	.	.	.	.	.
C=CCNC(=O)N1CCc2[nH]c3ccc(F)cc3c2C1	i	i	i	i	-6.2*	240%*	i	18%*	i	82%*	.
c1csc(-c2nc(NCCCN3CCOCC3)c3ccccc3n2)c1	i	i	i	i	-7.2*	-180%*	i	-40%*	72%*	68%*	i
Cc1csc(CNC(=O)c2ccc(OC3CCN(CCc4ccccc4)CC3)cc2)n1	i	i	i	i	i	.	.	.	.	.	.
Cc1cccn2c(=O)c3cc(C(=O)NCCN4CCOCC4)c(=N)n(Cc4ccc(F)cc4)c3nc12	i	i	i	i	-5.6*	i	94%*	i	i	i	i
Cc1c(C)n(Cc2ccccc2)c2ccc(C(=O)OCCCN(C)C)cc12	i	i	i	i	-8.5*	.	.	.	.	75%*	i	TRPC4 spec 2=34%*;TRPC4 spec=i;HEK293 MPD ctr 2-1=i;HEK293 MPD ctr-1=i
N#CCOC(=O)[C@H](Cc1ccccc1)N1C(=O)c2ccccc2C1=O	i	i	i	i	-7.1*	.	.	.	.	i	i	TRPC4 spec 2=i;TRPC4 spec=-0.7%*;HEK293 MPD ctr 2-1=i;HEK293 MPD ctr-1=i
Cc1cccc2c1Sc1ccc(Cl)cc1CC2N1CCNCC1 (stereo not given)	i	i	i	i	-5.1*	i	i	i	61%*	43%*	i
COc1ccccc1CNCc1ccc(OC)c2ccccc12	i	-7*	i	i	-6.2*	265%*	i	64%*	70%*	52%*	.
CCN(CC)C(=O)CCCC(=O)N(CC)CC	i	i	i	i	i	.	.	.	.	.	.
CCCCc1cc(=O)oc2cc(OCc3nn[nH]n3)ccc12	i	i	i	i	i	.	.	.	.	.	.
CCCC(O)(CCN1CCOCC1)c1ccc(Br)cc1 (stereo not given)	i	-6*	i	i	-7.5*	.	.	.	.	i	i	TRPC4 spec 2=76%*;TRPC4 spec=4.2%*;HEK293 MPD ctr 2-1=i;HEK293 MPD ctr-1=3.6%*
CCCn1c(=N)c(C#N)cc2c(=O)n3cccc(C)c3nc21	i	i	i	i	i	.	.	.	.	.	.

High-throughput results from PubChem.
